Screens deposited in PubChem BioAssay by several laboratories.
This is a sample that favours compounds with a hit; in the whole collection about 1.1% have one here.
KLK5 inh = inhibitors of human kallikrein 5; AID 873; recombinant hK5, fluorogenic AMC substrate cleavage; Q9Y337; inhibition, % at 5 µM; hit rate 0.59% among 210,000;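 active = inhibition of 40% or more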;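 also: 0% = enzyme controls without compound and 100% = no-enzyme blanks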
thrombin 1536 = inhibitors of human thrombin; P00734; alpha-thrombin, Boc-VPR-AMC fluorogenic substrate cleavage; inhibition, % at 5 µM; hit rate 0.26% among 220,000;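 active = inhibition at or above 40%; inactive = inhibition below 40%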;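 also: 0% = enzyme with no compound and 100% = wells without enzyme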
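Material: human alpha-thrombin protein; Also added: Boc-VPR-AMC substrate, 15 µM final; Timing: enzyme reaction carried out at room temperature; Signal: fluorescence, ex 355 nm, em 460 nm; Measure: % inhibition of thrombin; Controls: enzyme without compound as high, wells lacking enzyme as low.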
FXIa inh = factor XIa (human) inhibition | hit rate 0.14% among 220,000 | P03951 | inhibition, % at 5 µM | purified FXIa, Boc-Glu-Ala-Arg-AMC fluorogenic substrate;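 active = inhibition of at least 40%; inactive = inhibition below 40%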;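 also: fluorescence of freed AMC excited at 355 nm; 0% = enzyme without compound and 100% = no enzyme blank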
Target sequence (P03951 19-387 limits assumed): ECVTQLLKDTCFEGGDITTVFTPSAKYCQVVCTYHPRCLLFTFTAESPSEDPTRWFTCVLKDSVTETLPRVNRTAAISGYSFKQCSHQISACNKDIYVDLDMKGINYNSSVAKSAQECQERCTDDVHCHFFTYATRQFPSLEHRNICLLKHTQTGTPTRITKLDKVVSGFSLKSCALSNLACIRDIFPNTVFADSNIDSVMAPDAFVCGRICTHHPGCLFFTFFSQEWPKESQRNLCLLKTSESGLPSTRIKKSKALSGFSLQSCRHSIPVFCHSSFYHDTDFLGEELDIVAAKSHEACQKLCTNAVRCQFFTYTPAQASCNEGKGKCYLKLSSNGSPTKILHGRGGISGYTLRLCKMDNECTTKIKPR
Target sequence (P03951 388-625 limits assumed): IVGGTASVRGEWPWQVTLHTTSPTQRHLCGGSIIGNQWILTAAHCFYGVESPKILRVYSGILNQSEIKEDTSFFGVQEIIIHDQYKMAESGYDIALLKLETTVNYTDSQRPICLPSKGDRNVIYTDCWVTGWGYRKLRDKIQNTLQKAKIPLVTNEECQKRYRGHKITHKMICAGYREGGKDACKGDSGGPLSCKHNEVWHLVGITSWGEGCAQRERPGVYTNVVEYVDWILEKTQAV
FXIIa inh 1536 = factor XIIa (human) inhibition. purified FXIIa, Boc-QGR-AMC fluorogenic substrate, 2 h. P00748. inhibition, % at 5 µM. hit rate 0.3% among 220,000. AID 800; in the data active = inhibition above about 40%;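 also: 0% = enzyme with no compound and 100% = blank without enzyme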
Calb biofilm kill = mixtures killing C. albicans biofilm; C. albicans biofilm persisters + clotrimazole, fluorescence viability; primary screen in compound mixtures of four per well; hit rate 0.02% among 120,000; AID 1242; inhibition, % at 7.6 µM;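 active = inhibition above 30.3% in the primary screen of four-compound pools, then above 30% when the compound was retested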;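 also: compounds exposed to preformed 24 h biofilms for 48 h; 0% = untreated biofilm control and 100% = clotrimazole plus chlorhexidine kill blank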
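Assay system: C. albicans biofilms / Medium: RPMI/MOPS medium, pH 7.0 / Schedule: biofilm formation 24 h, compound exposure 48 h, 37 °C / Measured by: Alamar Blue fluorescence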
Hep lipid drop = hepatic lipid droplet formation modulation. AML12 mouse hepatocytes, oleate lipid droplets, BODIPY imaging. inhibition, % at 6.5 µM. hit rate 0.4% among 240,000. AID 1656;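 active = lipid droplet intensity inhibited by at least 50%, with more than 500 cells counted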
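Assay system: AML12 hepatocytes (mouse); Probe or stimulus: oleic acid at 100 µM to induce lipid droplet formation; Dosing: compound at 6.5 µM only; Schedule: compound with oleate, overnight; Detection: fluorescence imaging, 20x objective, two fields per well; Measure: % inhibition of lipid droplet signal.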
* = called active by the depositor; · = not tested or not shown.

SMILES	KLK5 inh	thrombin 1536	FXIa inh	FXIIa inh 1536	Calb biofilm kill	Hep lipid drop
O=C(O)CCC(=O)Nc1ccccc1Oc1ccccc1	-12	-8	-6	-4	10	0
Cc1[nH]c2ccccc2c1NC(=O)CN1CCN(C(=O)c2ccco2)CC1	20	35	38	59*	6	-48
CCC(=O)n1nc(-c2cccnc2)nc1NCc1ccc(F)cc1	4	·	3	12	20	18
CCOC(=O)C(NC(C)=O)(OCc1ccccc1)C(F)(F)F (stereo not drawn)	-10	-6	-4	3	11	2
CN1CCC(NC(=S)Nc2cccc([N+](=O)[O-])c2)CC1	-10	0	-5	9	5	-8
O=[N+]([O-])c1ccccc1NCCNS(=O)(=O)c1ccc(Cl)cc1	-1	4	9	13	15	-29
CC12CCC(=O)N1C(C(=O)Nc1ccc(F)cc1)CS2 (stereo not drawn)	·	·	·	·	·	13
O=C(/C=C/c1cccs1)Nc1ccncc1	-18	-7	5	18	10	-21
CCC1=C(c2ccc(C)cc2)S(=O)(=O)N=C1N1CCC(C(=O)NCCCN2CCCCC2)CC1	·	·	·	·	·	-6
CC(C)(C)OC(=O)N1CCC(CC2CC(c3cccc(Br)c3)=NO2)(C(=O)O)CC1 (stereo not drawn)	·	·	·	·	·	-10
CCOc1ccccc1NC(=S)NCc1ccccc1	·	·	·	·	·	-14
CSc1ccc(CNC(=O)C2CCC(=O)N(Cc3cccc(F)c3)C2)cc1 (stereo not drawn)	·	·	·	·	·	0
COc1ccccc1NC(=O)C1C2CCCCC21 (stereo not drawn)	61*	104*	12	22	·	·
CCOC(=O)CN1CC23C=CC(O2)C(C(=O)Nc2ccc(OCC)cc2)C3C1=O (stereo not drawn)	43*	4	7	15	·	-3
COc1ccc(-c2cc(C(=O)NCC3CCCO3)c3cc(C(C)C)ccc3n2)cc1 (stereo not drawn)	·	·	·	·	·	-16
COc1ccc(CCNC(=O)C2=CCN(S(=O)(=O)c3ccc(F)cc3)CC2)cc1OC	·	·	·	·	·	-10
C#CCOCCOCCOCCNc1nc(N2CCN(C(=O)[C@H]([C@@H](C)CC)n3cc([C@@H](N)Cc4ccc(O)cc4)nn3)CC2)nc(N2CCN(C(=O)[C@H]([C@@H](C)CC)n3cc([C@@H](N)CC(C)C)nn3)CC2)n1	0	-3	1	8	5	-1
Cc1ccc(S(=O)(=O)N(Cc2ccccc2)c2ccccc2C(=O)Nc2ccccc2C(=O)NCc2ccco2)cc1	-9	-2	2	6	16	0
CC(C)(C)OC(=O)N1CCN(c2ccc(NC(=O)Cn3nnc(-c4ccccc4)n3)cc2)CC1	-28	0	1	7	·	84*
CC1CN(c2nc3ccccc3nc2C(C#N)C(=O)OC2CCCCC2)CC(C)O1 (stereo not drawn)	64*	20	12	1	·	2
COC(c1ccccc1)c1nnc(CCC(=O)N(C)CCOc2ccccc2)o1 (stereo not drawn)	15	-1	7	25	4	-9
CCCCc1nc2ccccc2c(NC(=O)CNC(C)(C)C)c1CCC	38	42*	6	14	·	-6
COc1cc(/C=N/n2c(-c3cc(C)[nH]n3)n[nH]c2=S)cc(OC)c1OC	58*	-9	-8	-1	14	1
COc1ccc(-c2ccc(C#N)c(SCC(=O)NCCc3ccccc3)n2)cc1OC	-18	56*	-17	-43	8	-2
Cc1cc2c(cc1C)N(C(=O)CSC1=NCCS1)C(C)(C)c1ssc(=S)c1-2	3	8	-4	-7	·	67*
SMILES	KLK5 inh	thrombin 1536	FXIa inh	FXIIa inh 1536	Calb biofilm kill	Hep lipid drop
Cc1ccc(NS(=O)(=O)c2ccc(C(=O)OCC(=O)Nc3cc(C)on3)cc2)cc1	48*	15	102*	30	13	-2
COc1cc(/C=C(/NC(=O)c2ccccc2)C(=O)N2CCOCC2)c([N+](=O)[O-])cc1OC	·	·	·	·	·	0
COCCn1cc(C(=O)c2ccccc2OCC(=O)Nc2cc(C)on2)cc(C#N)c1=O	42*	24	6	4	·	1
Cc1c(NC(=O)CN2CCCc3ccccc32)c(=O)n(-c2ccccc2)n1C	144*	17	0	15	·	·
O=C(CCC1CCN(Cc2ccc(Cl)cc2)CC1)NC1CC1	·	·	·	·	·	0
CCN(CC)CCCN1C(=O)CSC1c1ccc2c(c1)OCO2 (stereo not drawn)	52*	20	3	19	·	·
CN1C(=O)/C(=N/OC(=O)c2ccccc2)c2ccccc21	-8	46*	47*	53*	·	·
Cc1cccc(C(=O)Nc2sc(C)c(-c3ccccc3)c2C#N)c1	56*	53*	10	6	·	-1
Cc1cc(NC(=O)COC(=O)c2cccc(S(=O)(=O)N(C)C3CCCCC3)c2)no1	9	4	7	43*	5	19
CC(C)NC(=O)c1ccc(C(C)C)cc1	5	78*	-1	7	2	-3
CCC(C)[C@@H](NC(=O)OC(C)(C)C)c1nnc(S(=O)(=O)Cc2cccc(C)c2)o1 (stereo partly drawn)	0	51*	31	17	·	·
Cc1ccc(NC(=O)CN(c2cc(C)cc(C)c2)S(=O)(=O)c2c(C)noc2C)nc1	40*	26	7	26	·	·
O=[N+]([O-])c1ccc(N2CCCCC2)cc1	40*	25	30	32	30	0
CSc1ccc(CCNC(=O)CCc2nnc3ccc(N4CCC5(CC4)OCCO5)nn23)cc1	·	·	·	·	·	-23
CCCOC(=O)c1ccc(NC(=O)/C=C/c2cccs2)cc1	-9	-3	10	5	5	80*
Cn1c(SCC(=O)NC2CCCC2)nnc1-c1ccc(S(=O)(=O)N2CCOCC2)cc1	-14	45*	-12	-3	·	11
C=C(C)c1cccc(C(C)(C)NC(=O)Nc2cc(C)ccc2OC)c1	-5	0	5	17	·	·
O=C(N/N=C/c1cccc2ccccc12)c1cccs1	·	·	·	·	·	-24
Cc1ccc2nc(NC(=O)CSCC(=O)OCC(=O)c3ccccc3)sc2c1	-11	93*	10	10	-1	28
Cc1ccc2c(c1)N(CC(=O)N1CCCCCC1)C(=O)C(C)O2 (stereo not drawn)	·	·	·	·	·	2
Cc1cc2c(NC(=O)Nc3ccccc3)cccc2nn1	57*	2	33	35	6	-16
O=C(NC(=S)Nn1cnnc1)c1ccccc1Cl	48*	45*	34	28	19	21
Cc1cc(C)n2nc(S(=O)(=O)N(C)c3ccccc3)nc2n1	55*	23	18	31	·	-4
Cc1cc(F)ccc1S(=O)(=O)Nc1ccccc1C(=O)NCc1ccccn1	50*	36	34	29	23	-36
CCc1cccc(Oc2nn[nH]n2)c1	77*	20	9	16	·	·
NC(=O)NOCc1ccccc1	23	12	45*	28	18	-2
O=C(Nc1nc(-c2cccs2)cs1)c1ccc(Cl)cc1	6	75*	43*	14	·	3
O=S(=O)(CCNCc1cccs1)c1ccc(Cl)cc1	50*	-7	-4	-1	18	-1
